In ChEMBL document CHEMBL1143406 (Antimicrob Agents Chemother, 2007):

How the values were obtained:
[1] = AUC (12 hrs) in HIV-negative human at 400 mg, po administered every 12 hrs coadministered with 600 mg of rifampin every 24 hrs; type: ADME, organism-based; set-up: dose 400 mg, time < 12 hr, route oral; conditions: plasma
Outline: (§1)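 Healthy HIV-negative volunteers, open-label sequential periods at steady state. […] Plasma (EDTA) drawn predose and 1–12 h (plus 24 h) on last day of period. Atazanavir measured by HPLC-UV 212 nm, linear 25–20,000 ng/ml. Noncompartmental analysis; AUC24 taken as doubled AUC12.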

[2] = Tmax in HIV-negative human at 300 mg, po administered every 12 hrs; type: ADME, organism-based; conditions: in vivo; outline: as §1
Homo sapiens [3] = assay: Toxicity in HIV-negative human assessed as alanine aminotransferase levels at 400 mg, po administered every 12 hrs coadministered with 600 mg of rifampin every 24 hrs; conditions: in vivo
Homo sapiens [4] = assay: Toxicity in gilbert's genotype lacking human assessed as bilirubin level at 300 mg, po administered every 12 hrs; type: organism-based; conditions: in vivo
Homo sapiens [5] = assay: Terminal apparent distribution volume in HIV-negative human serum at 300 mg, po administered every 12 hrs coadministered with 600 mg of rifampin every 24 hrs; type: ADME, organism-based; conditions: in vivo; outline: as §1
[6] = Tmax in HIV-negative human at 400 mg, po administered every 12 hrs coadministered with 600 mg of rifampin every 24 hrs; type: ADME, organism-based; conditions: in vivo; outline: as §1
[7] = Cmax in HIV-negative human at 400 mg administered every 24 hrs; type: ADME, organism-based; set-up: dose 400 mg; conditions: in vivo
Homo sapiens [8] = assay: Terminal apparent distribution volume in HIV-negative human serum at 300 mg, po administered every 12 hrs; type: ADME, organism-based; conditions: in vivo; outline: as §1
Homo sapiens [9] = assay: Toxicity in HIV-negative human assessed as hemoglobin level at 400 mg, po administered every 12 hrs coadministered with 600 mg of rifampin every 24 hrs; conditions: in vivo
Homo sapiens [10] = assay: Toxicity in HIV-negative human assessed as bilirubin level at 300 mg, po administered every 12 hrs administered every 12 hrs coadministered with 600 mg of rifampin every 24 hrs; type: organism-based; conditions: in vivo
Outline: (§2)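 Serum bilirubin measured at commercial laboratories as a safety test during steady-state dosing periods in healthy HIV-negative volunteers.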

[11] = Apparent oral clearance in HIV-negative human serum at 300 mg, po administered every 12 hrs; type: ADME, organism-based; outline: as §1
[12] = AUC (12 hrs) in HIV-negative human at 300 mg, po administered every 12 hrs coadministered with 600 mg of rifampin every 24 hrs; type: ADME, organism-based; set-up: dose 300 mg, time < 12 hr, route oral; conditions: plasma; outline: as §1
[13] = Drug level in HIV-negative human serum at 300 mg, po administered every 12 hrs coadministered with 600 mg of rifampin every 24 hrs measured at 12 hrs; type: ADME, organism-based
Outline: (§3)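 Steady-state atazanavir level 12 h after morning dose, sampled before the evening dose and read directly from observed data. […] Plasma measured by HPLC-UV at 212 nm after tert-butyl methyl ether extraction. Linear range 25–20,000 ng/ml.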

Homo sapiens [14] = assay: Toxicity in HIV-negative human assessed as hemoglobin level at 300 mg, po administered every 12 hrs administered every 12 hrs coadministered with 600 mg of rifampin every 24 hrs; type: organism-based; conditions: in vivo
Homo sapiens [15] = assay: Toxicity in human with six gilbert's genotype heterozygotes assessed as bilirubin level at 300 mg, po administered every 12 hrs; type: organism-based; conditions: in vivo
[16] = Cmax in HIV-negative human at 300 mg coadministered with 100 mg of ritonavir every 24 hrs; type: ADME, organism-based; set-up: dose 300 mg; conditions: in vivo
Homo sapiens [17] = assay: Terminal apparent distribution volume in HIV-negative human serum at 400 mg, po administered every 12 hrs coadministered with 600 mg of rifampin every 24 hrs; type: ADME, organism-based; conditions: in vivo; outline: as §1
Homo sapiens [18] = assay: Toxicity in HIV-negative human assessed as alanine aminotransferase levels at 300 mg, po administered every 12 hrs; type: organism-based; conditions: in vivo
[19] = Cmax in HIV-negative human at 300 mg, po administered every 12 hrs; type: ADME, organism-based; set-up: dose 300 mg, route oral; conditions: in vivo; outline: as §1
Homo sapiens [20] = species on record: Homo sapiens; assay: Toxicity in HIV-negative human assessed as grade 3 fatigue; type: organism-based; conditions: in vivo
[21] = Apparent oral clearance in HIV-negative human serum at 300 mg, po administered every 12 hrs coadministered with […] every 24 hrs; type: ADME, organism-based
[22] = AUC (24 hrs) in HIV-negative human at 300 mg, po administered every 12 hrs coadministered with 600 mg of rifampin every 24 hrs; type: ADME, organism-based; set-up: dose 300 mg, time < 24 hr, route oral; conditions: plasma; outline: as §1
[23] = Cmax in HIV-negative human at 300 mg, po administered every 12 hrs coadministered with 600 mg of rifampin every 24 hrs; type: ADME, organism-based; set-up: dose 300 mg, route oral; conditions: in vivo; outline: as §1
[24] = Apparent oral clearance in HIV-negative human serum at 300 mg, po administered every 12 hrs coadministered with 600 mg of rifampin every 24 hrs; type: ADME, organism-based; outline: as §1
[25] = AUC (12 hrs) in HIV-negative human at 300 mg, po administered every 12 hrs; type: ADME, organism-based; set-up: time < 12 hr, dose 300 mg, route oral; conditions: plasma; outline: as §1
Homo sapiens [26] = assay: Toxicity in HIV-negative human assessed as bilirubin level at 300 mg, po administered every 12 hrs; type: organism-based; conditions: in vivo; outline: as §2
[27] = Half life in HIV-negative human at 300 mg, po administered every 12 hrs coadministered with 600 mg of rifampin every 24 hrs; type: ADME, organism-based; conditions: in vivo; outline: as §1
[28] = AUC (24hrs) in HIV-negative human at 400 mg administered every 24 hrs; type: ADME, organism-based; conditions: plasma
[29] = Tmax in HIV-negative human at 300 mg, po administered every 12 hrs coadministered with 600 mg of rifampin every 24 hrs; type: ADME, organism-based; conditions: in vivo; outline: as §1
Homo sapiens [30] = assay: Toxicity in HIV-negative human assessed as alanine aminotransferase levels at 300 mg, po administered every 12 hrs administered every 12 hrs coadministered with 600 mg of rifampin every 24 hrs; type: organism-based; conditions: in vivo
Homo sapiens [31] = assay: Toxicity in human with two gilbert's genotype homozygotes assessed as bilirubin level at 300 mg, po administered every 12 hrs; type: organism-based; conditions: in vivo
Homo sapiens [32] = assay: Toxicity in HIV-negative human assessed as creatinine levels at 400 mg, po administered every 12 hrs coadministered with 600 mg of rifampin every 24 hrs; conditions: in vivo
[33] = Half life in HIV-negative human at 400 mg, po administered every 12 hrs coadministered with 600 mg of rifampin every 24 hrs; type: ADME, organism-based; conditions: in vivo; outline: as §1
[34] = AUC (24 hrs) in HIV-negative human at 300 mg coadministered with 100 mg of ritonavir every 24 hrs; type: ADME, organism-based; set-up: dose 300 mg, time < 24 hr; conditions: plasma
[35] = AUC (24 hrs) in HIV-negative human at 300 mg, po administered every 12 hrs; type: ADME, organism-based; set-up: dose 300 mg, time < 24 hr, route oral; conditions: plasma; outline: as §1
[36] = Drug level in HIV-negative human serum at 400 mg, po administered every 12 hrs coadministered with 600 mg of rifampin every 24 hrs measured at 12 hrs; type: ADME, organism-based; outline: as §3
[37] = AUC (24 hrs) in HIV-negative human at 400 mg, po administered every 12 hrs coadministered with 600 mg of rifampin every 24 hrs; type: ADME, organism-based; set-up: dose 400 mg, time < 24 hr, route oral; conditions: plasma; outline: as §1
Homo sapiens [38] = assay: Toxicity in HIV-negative human assessed as bilirubin level at 400 mg, po administered every 12 hrs coadministered with 600 mg of rifampin every 24 hrs; conditions: in vivo
Homo sapiens [39] = assay: Toxicity in HIV-negative human assessed as creatinine levels at 300 mg, po administered every 12 hrs administered every 12 hrs coadministered with 600 mg of rifampin every 24 hrs; type: organism-based; conditions: in vivo
Homo sapiens [40] = assay: Toxicity in HIV-negative human assessed as hemoglobin level at 300 mg, po administered every 12 hrs; type: organism-based; conditions: in vivo
Homo sapiens [41] = assay: Toxicity in HIV-negative human assessed as creatinine levels at 300 mg, po administered every 12 hrs; type: organism-based; conditions: in vivo
[42] = Cmax in HIV-negative human at 400 mg, po administered every 12 hrs coadministered with 600 mg of rifampin every 24 hrs; type: ADME, organism-based; set-up: dose 400 mg, route oral; conditions: in vivo; outline: as §1
[43] = Half life in HIV-negative human at 300 mg, po administered every 12 hrs; type: ADME, organism-based; conditions: in vivo; outline: as §1
[44] = Drug level in HIV-negative human serum at 300 mg, po administered every 12 hrs measured at 12 hrs; type: ADME, organism-based; outline: as §3

AUC at 12 h [1]: 9800 ng·h/mL | Tmax [2]: 3.2 h | Vbeta (Homo sapiens [5]): 252 L | Tmax [6]: 2.9 h | Cmax [7]: 5200 ng/mL | Vbeta (Homo sapiens [8]): 78 L | CL/F [11]: 202 mL/min | AUC at 12 h [12]: 5100 ng·h/mL | concentration at 12 h [13]: 44 ng/mL | Cmax [16]: 6130 ng/mL | Vbeta (Homo sapiens [17]): 171 L | Cmax [19]: 3910 ng/mL | CL/F [21]: 808 mL/min | AUC at 24 h [22]: 10300 ng·h/mL | Cmax [23]: 1430 ng/mL | CL/F [24]: 1390 mL/min | AUC at 12 h [25]: 23800 ng·h/mL | half-life [27]: 2.2 h | AUC at 24 h [28]: 29300 ng·h/mL | Tmax [29]: 2.7 h | half-life [33]: 2.4 h | AUC at 24 h [34]: 61400 ng·h/mL | AUC at 24 h [35]: 47600 ng·h/mL | concentration at 12 h [36]: 113 ng/mL | AUC at 24 h [37]: 19600 ng·h/mL | Cmax [42]: 2360 ng/mL | half-life [43]: 5.1 h | concentration at 12 h [44]: 811 ng/mL
Structure (SMILES): COC(=O)N[C@H](C(=O)N[C@@H](Cc1ccccc1)[C@@H](O)CN(Cc1ccc(-c2ccccn2)cc1)NC(=O)[C@@H](NC(=O)OC)C(C)(C)C)C(C)(C)C [ATAZANAVIR]
Activity (Homo sapiens [3]): Non-toxic | Activity (Homo sapiens [4]): 2.6 mg/dL | Activity (Homo sapiens [9]): Non-toxic | Activity (Homo sapiens [10]): Non-toxic | Activity (Homo sapiens [14]): Non-toxic | Activity (Homo sapiens [15]): 4.1 mg/dL | Activity (Homo sapiens [18]): Non-toxic | Activity (Homo sapiens [20]): 7% | Activity (Homo sapiens [26]): Toxic | Activity (Homo sapiens [30]): Non-toxic | Activity (Homo sapiens [31]): 5 mg/dL | Activity (Homo sapiens [32]): Non-toxic | Activity (Homo sapiens [38]): Non-toxic | Activity (Homo sapiens [39]): Non-toxic | Activity (Homo sapiens [40]): Non-toxic | Activity (Homo sapiens [41]): Non-toxic
